Reference: ChEMBL document CHEMBL3098054, “The synthesis of novel taxoids for oral administration” (Bioorg Med Chem, 2014)

Tests used:
HeLa = test: Cytotoxicity against human HeLa cells at 1 uM after 72 hrs by MTT assay; format: functional; conditions: read-out: GI
In short: (§1)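 Cells plated at 2000–5000/well, attached overnight at 37 °C. DMSO stocks (100 mM) serially diluted in medium to a final 1 µM, tested in duplicate wells. Exposure 72 h at 37 °C, 5% CO₂. MTT (5 mg/mL, 10 µL) added for 4 h. Lysis in 10% SDS / 5% isopropanol / 0.012 N HCl, then OD read at 580–680 nm.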

[1] = Efflux ratio of apparent permeability from basolateral to apical side over apical to basolateral side in human Caco2 cells at 10 uM after 90 mins by LC-MS/MS analysis; format: ADME, cell-based, Caco-2; conditions: Caco-2
In short: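 Caco-2 cells cultured 21 days on 24-well inserts, TEER >250 Ω·cm². Monolayers pre-incubated in HBSS pH 7.4 at 37 °C. Compound added to the donor side at 10 µM, 37 °C, 5% CO₂, 90 min, in the A-to-B and B-to-A directions. Donor and receiver levels measured by LC-MS/MS. Papp calculated from receiver amount, membrane area 0.7 cm², time and initial donor concentration. Efflux ratio = B–A/A–B.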

[2] = Apparent permeability from apical to basolateral side in human Caco2 cells at 10 uM after 90 mins by LC-MS/MS analysis; format: ADME, cell-based, Caco-2; conditions: Caco-2
MCF7 [3] = test: Cytotoxicity against human MCF7 cells after 72 hrs by MTT assay; format: functional, cell-based; conditions: MCF7, 72 h
In short: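 MCF-7 cells exposed to compound for 72 h and read by MTT. At least six replicate wells per assay, run on three separate occasions. IC₅₀ given as mean with standard deviation.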

[4] = Apparent permeability from basolateral to apical side in human Caco2 cells at 10 uM after 90 mins by LC-MS/MS analysis; format: ADME, cell-based, Caco-2; conditions: Caco-2
A-375 = test: Cytotoxicity against human A375 cells at 1 uM after 72 hrs by MTT assay; format: functional; conditions: A-375, 72 h, read-out: GI
In short: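 Cells plated at 2000–5000/well, attached overnight at 37 °C. DMSO stocks (100 mM) serially diluted in medium to a final 1 µM, tested in duplicate wells. MTT (5 mg/mL, 10 µL) added for 4 h. Lysis in 10% SDS / 5% isopropanol / 0.012 N HCl, then OD read at 580–680 nm.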

HT-29 = test: Cytotoxicity against human HT-29 cells at 1 uM after 72 hrs by MTT assay; format: functional; conditions: HT-29, 72 h, read-out: GI; in short: as §1
A2780 = test: Cytotoxicity against human A2780 cells at 1 uM after 72 hrs by MTT assay; format: functional; conditions: A2780, 72 h, read-out: GI; in short: as §1
MCF7 [5] = test: Cytotoxicity against human MCF7 cells at 1 uM after 72 hrs by MTT assay; format: functional; conditions: MCF7, 72 h, read-out: GI; in short: as §1
NCI-H460 = test: Cytotoxicity against human NCI-H460 cells at 1 uM after 72 hrs by MTT assay; format: functional; conditions: NCI-H460, 72 h, read-out: GI; in short: as §1
DU-145 = test: Cytotoxicity against human DU145 cells at 1 uM after 72 hrs by MTT assay; format: functional; conditions: DU-145, 72 h, read-out: GI; in short: as §1
HL-60 = test: Cytotoxicity against human HL60 cells at 1 uM after 72 hrs by MTT assay; format: functional; conditions: HL-60, 72 h, read-out: GI; in short: as §1

Structure (SMILES)	inhibition of growth at 1 µM (HeLa)	efflux ratio at 1.5 h, 10 µM [1]	Papp A→B at 1.5 h, 10 µM [2]	IC50 (MCF7 [3])	Papp B→A at 1.5 h, 10 µM [4]	inhibition of growth at 1 µM (A-375)	inhibition of growth at 1 µM (HT-29)	inhibition of growth at 1 µM (A2780)	inhibition of growth at 1 µM (MCF7 [5])	inhibition of growth at 1 µM (NCI-H460)	inhibition of growth at 1 µM (DU-145)	inhibition of growth at 1 µM (HL-60)
CO[C@H]1C(=O)[C@]2(C)CC[C@H]3OC[C@@]3(OC(C)=O)[C@H]2[C@H](OC(=O)c2ccccc2)[C@]2(O)C[C@H](OC(=O)[C@H](O)[C@H](CC(C)C)NC(=O)OC(C)(C)C)C(C)=C1C2(C)C	99.3%	5.12	7.17 ×10⁻⁶ cm/s	3.06 nM	38.6 ×10⁻⁶ cm/s							
CO[C@H]1C[C@H]2OC[C@@]2(OC(C)=O)[C@H]2[C@H](OC(=O)c3ccccc3)[C@]3(O)C[C@H](OC(=O)[C@H](O)[C@H](CC(C)C)NC(=O)OC(C)(C)C)C(C)=C([C@@H](OC(=O)N(C)C)C(=O)[C@]12C)C3(C)C	101%		8.17 ×10⁻⁶ cm/s	1.7 nM	32.6 ×10⁻⁶ cm/s	89%						
COC(=O)O[C@H]1C(=O)[C@]2(C)[C@@H](OC)C[C@H]3OC[C@@]3(OC(C)=O)[C@H]2[C@H](OC(=O)c2ccccc2)[C@]2(O)C[C@H](OC(=O)[C@H](O)[C@@H](NC(=O)OC(C)(C)C)c3ccccc3)C(C)=C1C2(C)C	99.5%	4.22	6.91 ×10⁻⁶ cm/s	1.4 nM	29.2 ×10⁻⁶ cm/s	103%	87.3%	94.1%	95.3%	80.4%	83.3%	97.4%
COC(=O)O[C@H]1C(=O)[C@]2(C)[C@@H](OC)C[C@H]3OC[C@@]3(OC(C)=O)[C@H]2[C@H](OC(=O)c2ccccc2)[C@]2(O)C[C@H](OC(=O)[C@H](O)[C@H](CC(C)C)NC(=O)OC(C)(C)C)C(C)=C1C2(C)C	99.7%		8.87 ×10⁻⁶ cm/s	2.9 nM	33.3 ×10⁻⁶ cm/s							
CO[C@H]1C(=O)[C@]2(C)[C@@H](OC(=O)N(C)C)C[C@H]3OC[C@@]3(OC(C)=O)[C@H]2[C@H](OC(=O)c2ccccc2)[C@]2(O)C[C@H](OC(=O)[C@H](O)[C@@H](NC(=O)c3ccccc3)c3ccccc3)C(C)=C1C2(C)C	103%		3.27 ×10⁻⁶ cm/s	64.7 nM		88.4%	89.4%	95.6%	90.8%	87.7%	85.8%	97.8%
COC(=O)O[C@H]1C[C@H]2OC[C@@]2(OC(C)=O)[C@H]2[C@H](OC(=O)c3ccccc3)[C@]3(O)C[C@H](OC(=O)[C@H](O)[C@@H](NC(=O)OC(C)(C)C)c4ccccc4)C(C)=C([C@@H](OC)C(=O)[C@]12C)C3(C)C	102%	5.23	6.97 ×10⁻⁶ cm/s	4.97 nM	38.8 ×10⁻⁶ cm/s	97.4%	89.7%	96.4%	103%	89.5%	88.5%	97%
COC(=O)O[C@H]1C[C@H]2OC[C@@]2(OC(C)=O)[C@H]2[C@H](OC(=O)c3ccccc3)[C@]3(O)C[C@H](OC(=O)[C@H](O)[C@H](CC(C)C)NC(=O)OC(C)(C)C)C(C)=C([C@@H](OC)C(=O)[C@]12C)C3(C)C	100%		7.16 ×10⁻⁶ cm/s	2.81 nM	36.4 ×10⁻⁶ cm/s							
CO[C@H]1C(=O)[C@]2(C)[C@@H](OC)C[C@H]3OC[C@@]3(OC(C)=O)[C@H]2[C@H](OC(=O)c2ccccc2)[C@]23OC(=O)O[C@H]2[C@H](OC(=O)[C@H](O)[C@@H](NC(=O)c2ccccc2)c2ccccc2)C(C)=C1C3(C)C	101%		1.48 ×10⁻⁶ cm/s	6.93 nM		90.8%	89.4%	96.7%	96%	87.9%	87.8%	96.6%
CO[C@H]1C(=O)[C@]2(C)[C@@H](OC)C[C@H]3OC[C@@]3(OC(C)=O)[C@H]2[C@H](OC(=O)c2ccccc2)[C@]23OC(=O)O[C@H]2[C@H](OC(=O)[C@H](O)[C@@H](NC(=O)OC(C)(C)C)c2ccccc2)C(C)=C1C3(C)C	98.2%	6.42	2.83 ×10⁻⁶ cm/s	2.1 nM	18.2 ×10⁻⁶ cm/s	89.8%	89%	94.7%	93.5%	82.2%	84.7%	95.9%
CO[C@H]1C(=O)[C@]2(C)CC[C@H]3OC[C@@]3(OC(C)=O)[C@H]2[C@H](OC(=O)c2ccccc2)[C@]23OC(=O)O[C@H]2[C@H](OC(=O)[C@H](O)[C@@H](NC(=O)OC(C)(C)C)c2ccccc2)C(C)=C1C3(C)C	99.9%	9.56	2.64 ×10⁻⁶ cm/s	4.49 nM	25.3 ×10⁻⁶ cm/s	94.4%	87.3%	96%	86.3%	84.7%	89.1%	97.7%
CO[C@H]1C(=O)[C@@]2(C)[C@H]([C@H](OC(=O)c3ccccc3)[C@]34OC(=O)O[C@H]3[C@H](OC(=O)[C@H](O)[C@@H](NC(=O)OC(C)(C)C)c3ccccc3)C(C)=C1C4(C)C)[C@]1(OC(C)=O)CO[C@@H]1C[C@@H]2O	100%	51	0.88 ×10⁻⁶ cm/s		44.7 ×10⁻⁶ cm/s	92.5%	86.6%	95%	87.1%	82.7%	86.8%	97.5%
CO[C@H]1C(=O)[C@]2(C)[C@@H](OC(=O)N(C)C)C[C@H]3OC[C@@]3(OC(C)=O)[C@H]2[C@H](OC(=O)c2ccccc2)[C@]23OC(=O)O[C@H]2[C@H](OC(=O)[C@H](O)[C@@H](NC(=O)OC(C)(C)C)c2ccccc2)C(C)=C1C3(C)C	100%		< 1.67 ×10⁻⁶ cm/s	15.4 nM		93.1%	87.4%	95.9%	84.7%	86.2%	90.7%	97.5%
CO[C@H]1C(=O)[C@]2(C)[C@@H](OC(=O)N(C)C)C[C@H]3OC[C@@]3(OC(C)=O)[C@H]2[C@H](OC(=O)c2ccccc2)[C@]23OC(=O)O[C@H]2[C@H](OC(=O)[C@H](O)[C@H](CC(C)C)NC(=O)OC(C)(C)C)C(C)=C1C3(C)C		2.39	2.4 ×10⁻⁶ cm/s	21.2 nM	5.74 ×10⁻⁶ cm/s							
COC(=O)O[C@H]1C[C@H]2OC[C@@]2(OC(C)=O)[C@H]2[C@H](OC(=O)c3ccccc3)[C@]34OC(=O)O[C@H]3[C@H](OC(=O)[C@H](O)[C@H](CC(C)C)NC(=O)OC(C)(C)C)C(C)=C([C@@H](OC)C(=O)[C@]12C)C4(C)C		7.81	0.92 ×10⁻⁶ cm/s	2.94 nM	7.16 ×10⁻⁶ cm/s							
CC(=O)O[C@H]1C(=O)[C@@]2(C)[C@H]([C@H](OC(=O)c3ccccc3)[C@]34OC(=O)O[C@H]3[C@H](OC(=O)[C@H](O)[C@H](CC(C)C)NC(=O)OC(C)(C)C)C(C)=C1C4(C)C)[C@]1(OC(C)=O)CO[C@@H]1C[C@@H]2O [ORTATAXEL]	99.5%	6.84	2.8 ×10⁻⁶ cm/s		19.2 ×10⁻⁶ cm/s	96.7%	87.7%	96.4%	88.7%	85.5%	90.6%	96.5%
